Data on 5 compounds can be found in article PMC7657661 (Biochemical Journal, 2020).

Entries after “also recorded” stand apart in the source; their conditions may differ. Read-outs that look alike come from different tables or passages of the source.

The term IC50 denotes the midpoint of a concentration-inhibition curve.

In test [1] the test system is NaCT. Particulars: cited from earlier work.
Test [2] deals with human NaCT. Conditions: cited from earlier work.
The target of test [3] is T1, mouse NaCT/Slc13a5 (Mus musculus, UniProt Q67BT3).
T1 sequence (Q67BT3 1-572): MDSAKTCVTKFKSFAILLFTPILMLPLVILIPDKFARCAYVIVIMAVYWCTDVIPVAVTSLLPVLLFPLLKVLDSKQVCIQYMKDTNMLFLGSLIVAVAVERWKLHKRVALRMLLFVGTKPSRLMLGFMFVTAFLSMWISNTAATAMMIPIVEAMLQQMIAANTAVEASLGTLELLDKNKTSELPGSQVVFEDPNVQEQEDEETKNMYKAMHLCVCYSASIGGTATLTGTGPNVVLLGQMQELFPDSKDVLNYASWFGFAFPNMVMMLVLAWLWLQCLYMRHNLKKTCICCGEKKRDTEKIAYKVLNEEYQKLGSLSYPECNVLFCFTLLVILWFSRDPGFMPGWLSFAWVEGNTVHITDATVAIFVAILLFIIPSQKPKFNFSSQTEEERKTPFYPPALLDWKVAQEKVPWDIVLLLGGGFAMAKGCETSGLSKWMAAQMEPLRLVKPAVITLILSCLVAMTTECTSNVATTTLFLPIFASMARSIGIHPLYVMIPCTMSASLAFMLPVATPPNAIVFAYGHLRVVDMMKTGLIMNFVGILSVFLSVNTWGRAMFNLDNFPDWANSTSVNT
The test is described as follows: [14C]-citrate uptake in HEK293FT cells with ectopic expression of mouse Slc13a5. It counts as cell-based. In outline:
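Mouse Slc13a5 was transiently expressed in HEK293FT cells (CMV plasmid, Lipofectamine-3000) and assayed 48 h after transfection in NaCl buffer pH 7.5 without LiCl. Cells got a 30 min preincubation with 10 µM test compound or 100 µM reference NaCT inhibitor, two washes and 0 or 60 min recovery. Then 2 µM [14C]-citrate uptake ran 30 min, or with inhibitor co-present only during uptake. Na+-dependent uptake was normalised to protein.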

Test [4] has as its target T2, NaCT/SLC13A5 (Homo sapiens, UniProt Q86YT5). The test is described as follows: Na+-coupled [14C]-citrate uptake in HepG2 cells. Format: cell-based. Conditions: for effect on Na+-dependent citrate uptake, compound present only during uptake: PF06761281 100 µM, BI01383298 10 µM; for reversibility of inhibition of SLC13A5: preincubation 30 min, then uptake; for maximal inhibition of citrate uptake: inhibitor present only during uptake. In outline:
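HepG2 cells seeded at 4 × 10^5/well and assayed 48 h later. [14C]-citrate uptake measured for 30 min at 37°C in NaCl buffer pH 7.5 (Hepes/Tris), with or without 10 mM LiCl. Inhibitor either co-incubated during uptake, or preincubated 30 min and washed twice before inhibitor-free uptake. Recovery runs: 10 µM for 30 min in buffer or medium, washed, then held 0, 30 or 60 min (buffer) or 0 or 24 h (medium). Na+-free NMDG-Cl uptake subtracted; values protein-normalized (BCA).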

Test [5] has as its system mouse NaCT. Particulars: cited from earlier work.
The subject of test [6] is HepG2 cells. The test is described as follows: Colony formation assay. Format: cell-based, human. Particulars: 5 and 10 µM, 10 days, culture medium with 0.5 mM citrate. In a few lines: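 HepG2 cells were seeded at 5000 per well in six-well plates and grown for 10 days in normal medium supplemented with 0.5 mM citrate. The medium held 0.1% DMSO alone, or the test compound at 5 or 10 µM plus 0.1% DMSO, and was renewed every other day. Cells were washed in PBS, methanol-fixed and Giemsa-stained. Colonies were photographed, then the stain was extracted and quantified against the no-inhibitor control.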

Test [7] deals with SLC7A5 (Homo sapiens, UniProt Q01650). The test is described as follows: [3H]-glutamine and [3H]-tryptophan uptake in HepG2 cells. It counts as cell-based. Conditions: 10 µM, 30 min preincubation, washed, NMDG buffer pH 7.5. In a few lines: (§1)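 HepG2 cells, 48 h after seeding, were preincubated 30 min with 10 µM test compound and washed; substrate uptake followed without inhibitor. [14C]-nicotinate and [3H]-arginine were run in NaCl buffer pH 7.5, and [3H]-glutamine and [3H]-tryptophan in NMDG buffer pH 7.5, each for 15 min. [14C]-lactate was run in NMDG buffer pH 6 for 3 min. Uptake was normalised to protein and compared with untreated control.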

In test [8] the target is T2, NaCT/SLC13A5. The test is described as follows: [14C]-citrate uptake in HEK293FT cells with ectopic expression of human SLC13A5. Format: cell-based. In outline:
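Human SLC13A5 (CMV plasmid) was transiently expressed in HEK293FT cells by Lipofectamine-3000, assay 48 h post-transfection. Cells were preincubated 30 min in NaCl buffer (Hepes/Tris, pH 7.5) with the test compound (10 µM or a concentration series), washed twice, then given [14C]-citrate (2 µM) for 30 min at 37 °C without inhibitor. NMDG (Na+-free) uptake was subtracted and values normalised to protein. IC50 came from the dose-response.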

Test [9] deals with T3, SLC6A14 (Homo sapiens, UniProt Q9UN76).
T3 sequence (Q9UN76 1-642): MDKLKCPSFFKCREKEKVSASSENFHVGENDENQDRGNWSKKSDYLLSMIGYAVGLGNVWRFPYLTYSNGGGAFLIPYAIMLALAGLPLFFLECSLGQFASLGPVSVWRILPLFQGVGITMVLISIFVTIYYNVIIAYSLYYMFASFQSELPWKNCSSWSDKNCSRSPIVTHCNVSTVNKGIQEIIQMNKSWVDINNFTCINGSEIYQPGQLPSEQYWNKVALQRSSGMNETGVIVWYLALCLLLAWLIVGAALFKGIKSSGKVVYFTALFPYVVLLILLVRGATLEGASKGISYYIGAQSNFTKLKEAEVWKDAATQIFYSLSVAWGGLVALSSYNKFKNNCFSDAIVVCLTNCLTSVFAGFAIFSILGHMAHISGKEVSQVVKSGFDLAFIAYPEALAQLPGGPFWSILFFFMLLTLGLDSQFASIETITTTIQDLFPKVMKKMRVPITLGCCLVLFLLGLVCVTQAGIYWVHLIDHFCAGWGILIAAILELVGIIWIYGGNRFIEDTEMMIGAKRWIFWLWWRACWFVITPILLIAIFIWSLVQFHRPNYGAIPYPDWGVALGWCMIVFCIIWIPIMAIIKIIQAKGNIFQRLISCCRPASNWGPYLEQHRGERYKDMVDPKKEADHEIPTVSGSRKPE
The test is described as follows: [3H]-arginine uptake in HepG2 cells. Conditions: 10 µM, 30 min preincubation, washed, NaCl buffer pH 7.5. It counts as cell-based. In outline:
as §1

The target in test [10] is T4, SLC5A8 (Homo sapiens, UniProt Q8N695).
T4 sequence (Q8N695 1-610): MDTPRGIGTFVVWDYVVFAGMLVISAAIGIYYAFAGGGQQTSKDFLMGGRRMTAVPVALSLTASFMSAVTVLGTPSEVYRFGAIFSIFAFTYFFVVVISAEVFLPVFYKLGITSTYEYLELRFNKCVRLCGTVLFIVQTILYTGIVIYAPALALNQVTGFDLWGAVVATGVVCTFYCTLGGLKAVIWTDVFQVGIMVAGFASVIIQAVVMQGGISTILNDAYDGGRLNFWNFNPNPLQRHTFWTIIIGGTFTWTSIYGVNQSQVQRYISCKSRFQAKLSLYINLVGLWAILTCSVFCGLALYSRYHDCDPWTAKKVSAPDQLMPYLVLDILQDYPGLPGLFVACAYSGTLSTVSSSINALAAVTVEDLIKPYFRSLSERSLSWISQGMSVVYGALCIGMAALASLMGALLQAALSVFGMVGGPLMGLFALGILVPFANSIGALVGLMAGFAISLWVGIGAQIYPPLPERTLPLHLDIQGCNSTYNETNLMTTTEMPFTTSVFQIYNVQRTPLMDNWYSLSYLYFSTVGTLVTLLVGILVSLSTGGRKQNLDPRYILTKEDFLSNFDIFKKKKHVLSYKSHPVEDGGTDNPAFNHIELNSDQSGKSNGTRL
The test is described as follows: [14C]-nicotinate uptake in HepG2 cells. Conditions: 10 µM, 30 min preincubation, washed, NaCl buffer pH 7.5. It counts as cell-based. In outline:
as §1

Test [11] relates to MCTs. The test is described as follows: [14C]-lactate uptake in HepG2 cells. Format: cell-based, human. Particulars: 10 µM, 30 min preincubation, washed, NMDG pH 6. In a few lines: as §1
Where [12] appears, read: HepG2, 10 µM, 30 min preincubation, washed, NaCl buffer pH 7.5.

Sequence of SLC7A5 (Q01650 whole entry): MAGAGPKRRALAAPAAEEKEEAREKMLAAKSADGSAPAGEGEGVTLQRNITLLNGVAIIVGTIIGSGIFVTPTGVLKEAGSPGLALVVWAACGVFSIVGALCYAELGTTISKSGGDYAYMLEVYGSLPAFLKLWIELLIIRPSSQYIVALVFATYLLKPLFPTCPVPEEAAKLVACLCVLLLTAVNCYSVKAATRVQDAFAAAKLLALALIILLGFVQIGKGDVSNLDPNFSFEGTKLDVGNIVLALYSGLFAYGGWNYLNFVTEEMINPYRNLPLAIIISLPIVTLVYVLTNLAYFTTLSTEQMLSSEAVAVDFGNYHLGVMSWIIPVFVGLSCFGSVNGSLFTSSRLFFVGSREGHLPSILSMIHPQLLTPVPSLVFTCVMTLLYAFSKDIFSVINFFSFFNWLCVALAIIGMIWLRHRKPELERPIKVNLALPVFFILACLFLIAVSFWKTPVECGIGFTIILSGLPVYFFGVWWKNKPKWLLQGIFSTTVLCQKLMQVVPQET
T2 sequence (Q86YT5 whole entry): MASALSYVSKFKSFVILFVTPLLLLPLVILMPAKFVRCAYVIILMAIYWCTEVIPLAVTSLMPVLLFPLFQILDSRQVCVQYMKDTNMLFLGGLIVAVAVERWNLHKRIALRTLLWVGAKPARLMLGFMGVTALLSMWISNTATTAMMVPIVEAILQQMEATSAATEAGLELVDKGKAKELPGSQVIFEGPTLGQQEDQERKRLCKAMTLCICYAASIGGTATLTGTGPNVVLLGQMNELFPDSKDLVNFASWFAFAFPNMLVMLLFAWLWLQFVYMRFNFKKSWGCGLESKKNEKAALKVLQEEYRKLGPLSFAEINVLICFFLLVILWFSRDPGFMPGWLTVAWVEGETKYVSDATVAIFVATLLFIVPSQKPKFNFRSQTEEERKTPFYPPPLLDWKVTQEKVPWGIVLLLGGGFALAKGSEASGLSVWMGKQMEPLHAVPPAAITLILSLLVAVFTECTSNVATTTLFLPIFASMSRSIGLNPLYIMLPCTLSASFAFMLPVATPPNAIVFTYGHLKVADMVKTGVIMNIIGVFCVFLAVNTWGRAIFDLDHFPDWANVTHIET

On to `CN(C)C(=N)N=C(N)N` [metformin], for which, in [1], the “effect on expression of NaCT in HepG2 cells” value is “suppresses the expression of NaCT”.

Consider `COc1ncc(C)cc1CC[C@@](O)(CC(=O)O)C(=O)O` [PF06761281, (2R)-2-Hydroxy-2-[2-(2-methoxy-5-methyl-3-pyridinyl)ethyl]succinic acid], for which the “increase in inhibitor potency over PF-06649298” value in test [2] (optimized derivative) is around 4 fold. Moreover, in [3] (100 µM), the “effect on activity of mouse NaCT/Slc13a5” value was “able to inhibit” and the “inhibitory potency for mouse NaCT/Slc13a5 compared with human NaCT/SLC13A5” value is “greater than for human NaCT/SLC13A5”. Also, the “effect on Na+-dependent citrate uptake, compound present only during uptake” value in test [4] (HepG2) was “inhibited”. For the same compound, the “reversibility of inhibition of SLC13A5” value in test [4] (washed) is “at least partly reversible”.

On to `CC(C)(C)c1ccc(CC[C@@](O)(CC(=O)O)C(=O)O)cc1` [PF-06649298], for which the “species selectivity (mouse and human NaCTs)” value in test [5] is listed as “no species selectivity”. Besides, the IC50 in test [2] (read-out: IC50 for NaCT-mediated citrate uptake, human NaCT) was 400 to 10000 nM.

With `O=C(NCc1ccc(F)cc1)C1CCN(S(=O)(=O)c2cc(Cl)cc(Cl)c2)CC1` [BI01383298, 1-(3,5-Dichlorophenylsulfonyl)-N-(4-fluorobenzyl)piperidine-4-carboxamide], the “effect on HepG2 cell proliferation” value in [6] is listed as “decreased cell proliferation; also recorded: robust inhibition of cell proliferation; also recorded: does block the proliferation”. In test [7], the “Glutamine (5 µM) uptake” value is listed as 306 ± 3 pmol/mg of protein/15 min; the “Tryptophan (5 µM) uptake” value is 76 ± 3 pmol/mg of protein/15 min; the “Tryptophan (5 µM) uptake, % Control” value amounted to 95 ± 3 % Control. The “effect on mouse NaCT” value in test [5] (ref Structural Genomics Consortium) is given as “no effect”. The concentration for half-maximal inhibition (IC50) in test [2] (read-out: IC50 for human NaCT, ref Structural Genomics Consortium) was 25 to 60 nM. The same compound showed an IC50 in test [8] of 171 ± 51 nM. In test [8] (HEK293FT, 10 µM), the “effect on human NaCT/SLC13A5 transporter activity” value was “complete inhibition”. Moreover, in test [3] (10 µM, 30 min preincubation, uptake without inhibitor), the “effect on mouse NaCT/Slc13a5” value is “not affected; also recorded: not inhibited; also recorded: little or no inhibition”. Further, in test [9], the “Arginine (5 µM) uptake” value was 935 ± 51 pmol/mg of protein/15 min and the “Arginine (5 µM) uptake, % Control” value is given as 101 ± 5 % Control. Besides, in test [10], the “Nicotinate (8 µM) uptake” value is reported as 123 ± 4 pmol/mg of protein/15 min and the “Nicotinate (8 µM) uptake, % Control” value came to 100 ± 3 % Control. In test [11], the “Lactate (3 µM) uptake” value is given as 137 ± 7 pmol/mg of protein/3 min and the “Lactate (3 µM) uptake, % Control” value came out at 97 ± 5 % Control. Also, the “preincubation time at which maximal inhibition is evident” value in [4] (HepG2, 10 µM inhibitor, washed, uptake without inhibitor) amounted to 30 min. Besides, in test [4] (setting [12]), the “Citrate (7 µM) uptake” value is recorded as 88.2 ± 5.6 pmol/mg of protein/30 min and the “Citrate (7 µM) uptake, % Control” value is reported as 18 ± 1 % Control. In test [4] (HepG2, 30 min preincubation, inhibitor also present during uptake), the “IC50 lower in presence of Li+ than in its absence” value was determined as 2 fold. The “inhibitory potency relative to PF06761281” value in test [4] (HepG2, BI01383298 10 µM vs PF06761281 100 µM) is reported as “at least 10 times”. For the same compound, the “effect on Na+-dependent citrate uptake, compound present only during uptake” value in test [4] (HepG2) was “inhibited”. Besides, the “maximal inhibition of citrate uptake” value in test [4] (HepG2, absence of Li+) is given as around 60%. Besides, the “maximal inhibition of citrate uptake” value in test [4] (HepG2, presence of Li+) is given as around 60%. In addition, the “increase in inhibitory potency with preincubation” value in test [4] (HepG2, preincubated vs not preincubated, both in absence or presence of Li+) is around 10 fold. Also, the 50% inhibitory concentration (IC50) in [4] (IC50 for human NaCT (summary), human NaCT, HepG2 and HEK293 cells) is around 100 nM. In addition, in test [4] (kinetic analysis, Eadie–Hofstee plot), the “type of inhibition of NaCT/SLC13A5” value is “non-competitive”. In addition, in [4] (washed), the “reversibility of inhibition of SLC13A5” value is recorded as “irreversible”.

Turning to `O=C(O)CC(O)(CC(=O)O)C(=O)O` [citrate], the “lower affinity of human NaCT for citrate than mouse NaCT” value in [2] (kinetic experiments under identical conditions) is “at least 30 fold”.
